15 molecules from ChEMBL document CHEMBL4382201 (J Med Chem, 2018) can be followed below.

Values after ≈ are worked out from the molar mass of the structure shown. Active and inactive are the calls of the source. The calls are words filed in the database; no cut-off is given here.

For orientation: IC50 means the concentration that inhibits the measured activity by half. Read a high IC50 as lower potency. For orientation: solubility means the concentration that dissolves in the medium under given conditions. Read a low solubility as little dissolved substance. One may read the GI50 as the concentration giving 50% growth inhibition. Low values mean more potent growth inhibition, high ones less potent growth inhibition.

The subject of data set [1] is dsDNA. Nature of the data set: Induction of DNA-interstanded-cross-link formation in [32P]-labeled 49-mer duplex DNA (unknown origin) at 1 mM in absence of H2O2 after 16 hrs by PAGE relative to control. The class given is functional. An outline of the steps:
(§1)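 A 32P-labelled 49-mer, annealed with 1.5 equiv complement (65 °C for 3 min in 10 mM potassium phosphate pH 7, 100 mM NaCl, then slow cooling), was used at 1.0 µM before final dilution. Duplex was mixed with compound (final 1 mM), NaCl and potassium phosphate pH 8, with or without H2O2. Incubation 16 h at room temperature, formamide quench, then 20% denaturing PAGE.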

For data set [2], the system named is Panel NCI-60 (60 carcinoma cell lines). Nature of the data set: Growth inhibition of human NCI60 cells at 10 uM after 48 hrs by SRB assay relative to control. It is filed as functional, cell-based. The method in brief:
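NCI-60 one-dose screen: cells exposed to 10 µM for 48 h at 37 °C, 5% CO2, 100% humidity. Percent growth is given relative to the no-drug control and the time-zero cell count.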
In general terms: Sulforhodamine B stains cellular protein and so reports cell mass.

For data set [3], the system named is MDA-MB-468. Nature of the data set: Growth inhibition of human MDA-MB-468 cells after 48 hrs by […]. The class given is functional, cell-based. To be noted: MDA-MB-468, 48 h. For orientation: Polarisation of emitted light reports the rotation of a fluorescent probe.
Data set [4] concerns dsDNA. Nature of the data set: Induction of DNA-interstanded-cross-link formation in [32P]-labeled 49-mer duplex DNA (unknown origin) at 1 mM in presence of H2O2 after 16 hrs by PAGE relative to control. The class given is functional. An outline of the steps: as §1
A short description of data set [5]: Solubility of the compound in PBS buffer at 10 mM at pH 7.4 by UV-based analysis. It is filed as physicochemical. An outline of the steps: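 Compound (10 mM DMSO stock) was diluted into pH 7.4 buffer (ethanolamine/KH2PO4/potassium acetate/KCl) to a final 5% DMSO. After sonication and 18 h agitation the mixture was filtered and scanned by UV at 230-800 nm. Solubility was calculated from calibration plots made in 20% acetonitrile buffer, in quadruplicate, with solubility standards on each plate.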

The next data set has as its system Lymphocyte. Nature of the data set: Induction of apoptosis in human lymphocytes at 10 uM after 24 hrs by Annexin V-FITC/propidium iodide-staining based flow cytometry. The class given is cell-based. The method in brief: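 Normal PBMCs from 3 donors were isolated on Ficoll and treated at 10 µM. Apoptosis was measured by annexin V-FITC/PI flow cytometry against time-matched untreated controls.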
A general note: In flow cytometry, cells or beads pass a laser one at a time.

Data set [6] concerns DNA. Nature of the data set: Induction of DNA cross-linking activity in human CLL-derived lymphocytes assessed as increase in gammaH2AX formation at 1 uM after 24 hrs by flow cytometry. It is filed as functional, cell-based. An outline of the steps:
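Primary CLL lymphocytes from 3 patients were treated for 24 h at 10 µM or 1 µM, depending on compound. H2AX phosphorylation (% γH2AX) was measured by flow cytometry.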

Data set [7] is described as follows: Drug level in DMSO-d6/PBS buffer treated with 4-(bis(2-chloroethyl)amino)phenylboronic acid assessed as compound formation after 10 days in presence of GSH by IT-TOF mass analysis. It is filed as physicochemical. To be noted: 240 h.
Data set [8] can be described thus: Drug metabolism in PBS buffer assessed as 4-(bis(2-chloroethyl)amino)phenylboronic acid formation at pH 6 to 7 after 48 hrs.
A short description of data set [9]: Drug metabolism in DMSO-d6/PBS buffer assessed as 2-((2-chloroethyl)(4-(4,4,5,5-tetramethyl-1,3,2-dioxaborolan-2-yl)phenyl)amino)ethanol formation after 10 days in presence of GSH by IT-TOF mass analysis.
Data set [10] is described as follows: Drug metabolism in DMSO-d6/PBS buffer assessed as 4-(bis(2-chloroethyl)amino)phenylboronic acid formation after 10 days in presence of GSH by IT-TOF mass analysis.
A further data set relates to SR. In words: Growth inhibition of human SR cells after 48 hrs by SRB assay. It is filed as functional. An outline of the steps:
(§2)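 NCI-60 five-dose screen at 100 µM, 10 µM, 1 µM, 100 nM and 10 nM. Incubation 48 h at 37 °C, 5% CO2, 100% humidity. Growth was expressed relative to the no-drug control and to the time-zero cell number, and GI50 was derived from these values.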

Data set [11] deals with MDA-MB-468. In words: Growth inhibition of human MDA-MB-468 cells after 48 hrs by SRB assay. The class given is functional. To be noted: MDA-MB-468, 48 h. The method in brief: as §2
In another data set the test system is CCRF-CEM. In words: Growth inhibition of human CCRF-CEM cells after 48 hrs by SRB assay. The class given is functional. An outline of the steps:
as §2

A further data set relates to K562. In words: Growth inhibition of human K562 cells after 48 hrs by SRB assay. The class given is functional. To be noted: K562, 48 h. An outline of the steps: as §2
The subject of another data set is MOLT-4. In words: Growth inhibition of human MOLT4 cells after 48 hrs by SRB assay. The class given is functional. To be noted: MOLT-4, 48 h. An outline of the steps: as §2
For the next data set, the system named is RPMI-8226. In words: Growth inhibition of human RPMI8226 cells after 48 hrs by SRB assay. To be noted: RPMI-8226, 48 h. It is filed as functional. The method in brief:
as §2

The subject of the next data set is HOP-92. Nature of the data set: Growth inhibition of human HOP92 cells after 48 hrs by SRB assay. It is filed as functional. To be noted: HOP-92, 48 h. The method in brief: as §2
For another data set, the system named is HT-29. In words: Growth inhibition of human HT-29 cells after 48 hrs by SRB assay. It is filed as functional. To be noted: HT-29, 48 h. An outline of the steps: as §2
A further data set concerns SNB-75. Nature of the data set: Growth inhibition of human SNB75 cells after 48 hrs by SRB assay. It is filed as functional. To be noted: SNB-75, 48 h. An outline of the steps: as §2
A further data set relates to Malme-3M. Nature of the data set: Growth inhibition of human MALME-3M cells after 48 hrs by SRB assay. The class given is functional. The method in brief: as §2
Another data set relates to IGROV-1. Nature of the data set: Growth inhibition of human IGROV1 cells after 48 hrs by SRB assay. It is filed as functional. To be noted: IGROV-1, 48 h. An outline of the steps:
as §2

Another data set concerns SK-OV-3. In words: Growth inhibition of human SKOV3 cells after 48 hrs by SRB assay. It is filed as functional. To be noted: SK-OV-3, 48 h. An outline of the steps:
as §2

A further data set has as its system MCF7. In words: Growth inhibition of human MCF7 cells after 48 hrs by SRB assay. It is filed as functional. To be noted: MCF7, 48 h. The method in brief:
as §2

Data set [12] in a line: Drug level in DMSO-d6/PBS buffer treated with (3-(((2-Amino-3-methoxy-3-oxopropyl)thio)methyl)-4-(bis(2-chloroethyl)amino)phenyl)boronic Acid assessed as compound formation after 10 days in presence of GSH by IT-TOF mass analysis. It is filed as physicochemical. To be noted: 240 h.
The nature of data set [13]: Drug level in DMSO-d6/PBS buffer treated with N,N-bis(2-chloroethyl)-4-(4,4,5,5-tetramethyl-1,3,2-dioxaborolan-2-yl)aniline assessed as compound formation after 10 days in presence of GSH by IT-TOF mass analysis. To be noted: 240 h. It is filed as physicochemical.
Data set [14] has as its system DNA. In words: Induction of DNA cross-linking activity in human CLL-derived lymphocytes assessed as increase in gammaH2AX formation at 5 to 20 uM after 24 hrs by flow cytometry. The class given is functional, cell-based. An outline of the steps: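 Primary CLL lymphocytes from 5 patients were treated at 5-20 µM for 24 h. γH2AX was quantified by flow cytometry.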

On to `COC(=O)C(CSCc1cc(B2OC(C)(C)C(C)(C)O2)ccc1N(CCCl)CCCl)NC(=O)OC(C)(C)C` (centres undefined), for which the Activity in the data set with dsDNA [1] was less than 5%. Further, the “growth inhibition (GI)” value in data set [2] is “inactive”.

As to `N[C@@H](Cc1ccc(N(CCCl)CCCl)cc1)C(=O)O` [MELPHALAN], the Activity in the data set on dsDNA [1] worked out at 4.9%. The molecule also showed an IC50 in the data set on MDA-MB-468 [3] of 48.7 µM.

As for `COc1cc(N(CCCl)CCCl)ccc1B1OC(C)(C)C(C)(C)O1`, the Activity in the data set with dsDNA [1] is 8%; with dsDNA [4], less than 65%; with Lymphocyte it was “Non-Toxic”. The solubility in data set [5] amounted to 50 µM (≈ 18.7 µg/mL). In addition, the result in the data set with DNA [6] was Active. Besides, in the data set on MDA-MB-468 [3], the concentration for half-maximal inhibition (IC50) worked out at 34.4 µM.

On to `O=C(O)CCCc1ccc(N(CCCl)CCCl)cc1` [CHLORAMBUCIL], for which the Activity with dsDNA [1] came to 5.7%. Further, in the data set with MDA-MB-468 [3], the midpoint of inhibition, the IC50, lay at 34.4 µM.

Take `N[C@H](Cc1cn(Cc2cc(B(O)O)ccc2N(CCCl)CCCl)c2ccccc12)C(=O)O`: the Activity is 1.5 to 15% in the data set on dsDNA [1] and less than 65% in the data set on dsDNA [4]. Moreover, in [2], the “growth inhibition (GI)” value was “inactive”.

With `OCCN(CCCl)c1ccc(B(O)O)cc1`, in [7], the Drug uptake result was “Active”.

On to `CC1(C)OB(c2ccc(N(CCCl)CCCl)cc2)OC1(C)C`, for which the Drug metabolism entry in data set [8], in data set [9] and in data set [10] was “Metabolite detected” in each case. For the same molecule, the values for the Activity in the data set with dsDNA [1] and with dsDNA [4] were 1.5 to 15% and less than 65%, respectively. For the same molecule, the values for the 50% growth inhibitory concentration (GI50) in the data set on SR and in the data set with MDA-MB-468 [11] were 0.63 µM and 1.6 µM, respectively. The molecule also had a solubility in data set [5] of 167 µM (≈ 57.5 µg/mL). Besides, half-maximal inhibition in the data set on MDA-MB-468 [3] (IC50) required 24.6 µM.

In turn, `CCCCOC(=O)C(NC(=O)OC(C)(C)C)c1cn(Cc2cc(B3OC(C)(C)C(C)(C)O3)ccc2N(CCCl)CCCl)c2ccccc12` (centres undefined) returned an Activity in the data set on dsDNA [1] of less than 5%. Moreover, in data set [2], the “growth inhibition (GI)” value was “inactive”.

For `Cc1cc(N(CCCl)CCCl)ccc1B1OC(C)(C)C(C)(C)O1`, the GI50 stood at 2.9 µM with CCRF-CEM; 5.48 µM in the data set with K562; 2.6 µM in the data set with MOLT-4; 12 µM with RPMI-8226; 0.49 µM with SR; 13.3 µM with HOP-92. For the same molecule, the GI50 with HT-29 came out at 14.7 µM; with SNB-75, 10.1 µM; with Malme-3M, 13.6 µM; in the data set with IGROV-1 it was 16.1 µM; in the data set on SK-OV-3, 4.62 µM; in the data set with MDA-MB-468 [11] it was 7.88 µM. The same molecule had a concentration for 50% growth inhibition (GI50) with MCF7 of 3.86 µM. The values for the Activity with dsDNA [1] and in the data set on dsDNA [4] were 1.5 to 15% and less than 65%, respectively. This molecule also registered a solubility in [5] of 24 µM (≈ 8.59 µg/mL). In the data set with MDA-MB-468 [3], the half-inhibitory concentration (IC50) worked out at 48.3 µM.

Turning to `CC1(C)OB(c2ccc(N(CCCl)CCCl)c([N+](=O)[O-])c2)OC1(C)C`, the Activity in the data set with dsDNA [1] is 1.5 to 15%; in the data set on dsDNA [4], less than 9%. For the same molecule, the concentration in solution in [5] (solubility) was 380 µM (≈ 148 µg/mL). Moreover, in data set [2], the “growth inhibition (GI)” value was “inactive”. For the same molecule, half-maximal inhibition in the data set with MDA-MB-468 [3] (IC50) required 92.8 µM.

For `COC(=O)C1CSCc2cc(B(O)O)ccc2N(CCCl)CCN1` (centres undefined), the Drug uptake result in [12] is given as “Active”.

With `COC(=O)C1CSCc2cc(B(O)O)ccc2N(CCO)CCN1` (centres undefined), the Drug uptake result in [12] was “Active”.

With `N[C@H](CSCc1cc(B(O)O)ccc1N(CCO)CCCl)C(=O)O`, the Drug uptake entry in data set [12] is on record as “Active”.

Regarding `CC1(C)OB(c2ccc(N(CCO)CCCl)cc2)OC1(C)C`, in [13], the Drug uptake result is “Active”.

Take `CC1(C)OB(c2ccc(CO)cc2)OC1(C)C`: the outcome in the data set on DNA [14] was inactive.
